Reference: ChEMBL document CHEMBL2434966, “Novel N-4-piperazinyl-ciprofloxacin-chalcone hybrids: synthesis, physicochemical properties, anticancer and topoisomerase I and II inhibitory activity” (Eur J Med Chem, 2013)

Legend:
[1] = biological target: T1, DNA topoisomerase 1 (Homo sapiens) (UniProt P11387); assay: Inhibition of human recombinant topoisomerase 1-mediated relaxation of supercoiled pBR322 DNA at 100 uM after 30 mins by agarose gel electrophoresis relative to control
T1 sequence (whole entry): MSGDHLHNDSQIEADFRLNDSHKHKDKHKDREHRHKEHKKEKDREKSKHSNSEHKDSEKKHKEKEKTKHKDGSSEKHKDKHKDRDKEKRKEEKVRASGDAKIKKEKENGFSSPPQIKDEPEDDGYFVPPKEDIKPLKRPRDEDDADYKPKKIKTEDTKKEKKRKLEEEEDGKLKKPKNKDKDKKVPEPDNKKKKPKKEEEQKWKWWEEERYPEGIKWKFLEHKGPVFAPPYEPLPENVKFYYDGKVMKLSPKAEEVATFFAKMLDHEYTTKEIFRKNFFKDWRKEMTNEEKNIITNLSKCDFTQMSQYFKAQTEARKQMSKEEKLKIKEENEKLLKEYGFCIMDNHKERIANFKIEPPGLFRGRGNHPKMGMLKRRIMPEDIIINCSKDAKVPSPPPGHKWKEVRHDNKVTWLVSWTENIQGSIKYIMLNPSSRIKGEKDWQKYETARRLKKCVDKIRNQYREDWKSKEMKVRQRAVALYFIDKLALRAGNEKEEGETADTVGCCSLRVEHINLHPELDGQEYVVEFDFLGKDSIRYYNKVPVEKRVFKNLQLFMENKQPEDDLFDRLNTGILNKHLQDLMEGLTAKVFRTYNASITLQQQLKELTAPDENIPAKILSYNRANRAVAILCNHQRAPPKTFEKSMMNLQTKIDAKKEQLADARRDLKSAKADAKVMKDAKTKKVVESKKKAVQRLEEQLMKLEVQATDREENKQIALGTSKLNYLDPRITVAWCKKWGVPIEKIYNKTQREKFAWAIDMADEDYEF
Procedure, shortened: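 Recombinant human topo I (0.4 units) with 100 ng supercoiled pBR322, 37 °C for 30 min in Tris-HCl pH 7.9, 150 mM NaCl, 0.1% BSA, 1 mM spermidine, 5% glycerol. Compounds came from 20 mM DMSO stocks, with matched DMSO in the enzyme-only control. Stopped with sarcosyl; 1% agarose/TAE gel, ethidium stain, UV densitometry. Camptothecin was the positive control.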

[2] = test system: 786-0; assay: Growth inhibition of human 786-0 cells after 48 hrs by sulforhodamine B assay; assay type: functional; details: 786-0, 48 h
Procedure, shortened: (§1)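 NCI 60-panel five-dose test at 10-fold dilutions, 10^-4 to 10^-8 M, with 48 h continuous exposure and SRB protein read-out. Percent growth derived from time-zero, untreated-control and treated absorbances. GI50 is the concentration where [(Ti-Tz)/(C-Tz)]×100 = 50. TGI is taken at Ti = Tz. LC50 is taken at [(Ti-Tz)/Tz]×100 = -50.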

[3] = test system: U-251; assay: Growth inhibition of human U251 cells after 48 hrs by sulforhodamine B assay; assay type: functional; details: U-251, 48 h
Procedure, shortened: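 NCI 60-cell panel, five concentrations (10-fold dilutions, 0.01–100 µM), 48 h continuous exposure; SRB protein stain read spectrophotometrically. Percent growth from time-zero, untreated-control and treated absorbances. GI50 is the concentration giving 50% lower net protein increase than control. Values beyond the tested range are reported as more or less than the highest or lowest concentration.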

[4] = test system: HT-29; assay: Growth inhibition of human HT-29 cells after 48 hrs by sulforhodamine B assay; assay type: functional; details: HT-29, 48 h; for CC50: read-out: LC50 (the source's name); procedure, shortened: as §1
[5] = test system: NCI-H23; assay: Growth inhibition of human NCI-H23 cells after 48 hrs by sulforhodamine B assay; assay type: functional; details: NCI-H23, 48 h; for CC50: read-out: LC50 (the source's name)
Procedure, shortened: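 NCI five-dose screen on the full 60-cell-line panel. Cells were given 10-fold dilutions from 10^-4 to 10^-8 M with continuous 48 h exposure, and growth was read by SRB staining. Percent growth was taken from time-zero, control and treated absorbances. GI50, TGI and LC50 were then derived, the GI50 being the concentration that gives a 50% lower net protein increase than control.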

[6] = test system: HOP-62; assay: Growth inhibition of human HOP62 cells after 48 hrs by sulforhodamine B assay; assay type: functional; details: HOP-62, 48 h; procedure, shortened: as §1
[7] = test system: T47D; assay: Growth inhibition of human T47D cells assessed as cell growth at 10^-5 M after 48 hrs by sulforhodamine B assay; assay type: functional; details: read-out: Activity
Procedure, shortened: (§2)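 NCI primary one-dose screen: single concentration of 10^-5 M added to culture, 48 h incubation, SRB protein-dye endpoint. Percent growth of treated cells measured spectrophotometrically against untreated controls.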

[8] = test system: UO-31; assay: Growth inhibition of human UO31 cells assessed as cell growth at 10^-5 M after 48 hrs by sulforhodamine B assay; assay type: functional; details: UO-31, 48 h, read-out: Activity; procedure, shortened: as §2
[9] = test system: RXF 393; assay: Growth inhibition of human RXF393 cells assessed as cell growth at 10^-5 M after 48 hrs by sulforhodamine B assay; assay type: functional; details: RXF 393, 48 h, read-out: Activity
Procedure, shortened: (§3)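 NCI 60-cell-line primary one-dose screen. Cells were exposed to a single 10^-5 M concentration for 48 h. The end point was sulforhodamine B protein staining, read spectrophotometrically. Results are reported as percent growth of treated cells relative to untreated control cells.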

[10] = test system: CAKI-1; assay: Growth inhibition of human CAKI-1 cells assessed as cell growth at 10^-5 M after 48 hrs by sulforhodamine B assay; assay type: functional; details: CAKI-1, 48 h, read-out: Activity
Procedure, shortened: (§4)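 NCI 60-cell-line primary screen. Single concentration of 10^-5 M, 48 h incubation. End point by sulforhodamine B protein staining read spectrophotometrically. Reported as percent growth of treated cells relative to untreated control cells.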

[11] = test system: 786-0; assay: Growth inhibition of human 786-0 cells assessed as cell growth at 10^-5 M after 48 hrs by sulforhodamine B assay; assay type: functional; details: 786-0, 48 h, read-out: Activity; procedure, shortened: as §4
[12] = test system: OVCAR-3; assay: Growth inhibition of human OVCAR3 cells assessed as cell growth at 10^-5 M after 48 hrs by sulforhodamine B assay; assay type: functional; details: OVCAR-3, 48 h, read-out: Activity; procedure, shortened: as §3
[13] = test system: UACC-62; assay: Growth inhibition of human UACC62 cells assessed as cell growth at 10^-5 M after 48 hrs by sulforhodamine B assay; assay type: functional; details: UACC-62, 48 h, read-out: Activity; procedure, shortened: as §2
[14] = test system: SK-MEL-28; assay: Growth inhibition of human SK-MEL-28 cells assessed as cell growth at 10^-5 M after 48 hrs by sulforhodamine B assay; assay type: functional; details: SK-MEL-28, 48 h, read-out: Activity; procedure, shortened: as §3
[15] = test system: KM12; assay: Growth inhibition of human KM12 cells assessed as cell growth at 10^-5 M after 48 hrs by sulforhodamine B assay; assay type: functional; details: KM12, 48 h, read-out: Activity; procedure, shortened: as §4
[16] = test system: NCI-H226; assay: Growth inhibition of human NCI-H226 cells assessed as cell growth at 10^-5 M after 48 hrs by sulforhodamine B assay; assay type: functional; details: NCI-H226, 48 h, read-out: Activity; procedure, shortened: as §3

Compound | inhibition [1] | GI50 [2] | LC50 [2] | TGI [2] | GI50 [3] | LC50 (concentration killing 50% of cells) [3] | TGI [3] | GI50 [4] | TGI [4] | CC50 [4] | GI50 [5] | TGI [5] | CC50 [5] | GI50 [6] | LC50 (concentration killing 50% of starting cells) [6] | TGI [6] | growth at 10 µM [7] | growth at 10 µM [8] | growth at 10 µM [9] | growth at 10 µM [10] | further results
COc1cc(/C=C/C(=O)c2ccc(NC(=O)CN3CCN(c4cc5c(cc4F)c(=O)c(C(=O)O)cn5C4CC4)CC3)cc2)cc(OC)c1OC | 67.4% | 0.6 µM | 7.7 µM | 2.38 µM | 0.33 µM | 12.9 µM | 1.29 µM | 0.23 µM | 0.63 µM | 9.13 µM | 0.56 µM | 2.91 µM | 14.2 µM | 0.36 µM | 56.9 µM | 11.4 µM | 17.6% | 2.96% | -87.6% | 57.2% | growth at 10 µM [11]: -67.8%; growth at 10 µM [12]: -25.8%; growth at 10 µM [13]: -23.5%; growth at 10 µM [14]: 34%; growth at 10 µM [15]: -65.1%; growth at 10 µM [16]: -9.81%
O=C(CN1CCN(c2cc3c(cc2F)c(=O)c(C(=O)O)cn3C2CC2)CC1)Nc1ccc(C(=O)/C=C/c2ccccc2)cc1 | 57.2% | 4.5 µM | > 100 µM | > 100 µM | 2.92 µM | > 100 µM | > 100 µM | 2.99 µM | 10.3 µM | > 100 µM | 2.48 µM | 14.3 µM | > 100 µM | 4.46 µM | > 100 µM | > 100 µM | 85.1% | 45% | 41.7% | 73.1% | growth at 10 µM [11]: 23.2%; growth at 10 µM [12]: 54.9%; growth at 10 µM [13]: 35.5%; growth at 10 µM [14]: 85.7%; growth at 10 µM [15]: 25.3%; growth at 10 µM [16]: 57.4%
